Data: ChEMBL document CHEMBL1153760, “Identification and structure-activity relationships of chromene-derived selective estrogen receptor modulators for treatment of postmenopausal symptoms” (J Med Chem, 2009)
Blank lines part the entries; values can stand above or below the compound they belong to. The source made the active and inactive calls. The calls are words filed in the database; no cut-off is given here.

Assays:
Rattus norvegicus [1] = test: Effect on bone turnover in po dosed ovariectomized rat assessed as prevention of tibial bone loss administered daily measured after 6 weeks by ex vivo peripheral quantitative computerized tomography; type: functional, organism-based
Rattus norvegicus [2] = test: Decrease in plasma cholesterol level in ovariectomized rat osteopenia model at 0.03 mg/kg, po administered daily measured after 6 weeks; type: functional; design: scale not given: the % may be the effect or the level left
Rattus norvegicus [3] = test: Decrease in plasma cholesterol level in ovariectomized rat osteopenia model at 0.3 mg/kg, po administered daily measured after 6 weeks; type: functional; design: scale not given: the % may be the effect or the level left
Rattus norvegicus [4] = test: Increase in uterine weight in ovariectomized rat osteopenia model at 1 mg/kg, po administered daily measured after 6 weeks; type: functional, organism-based; design: dose 1 mg/kg
Rattus norvegicus [5] = test: Increase in uterine weight in po dosed ovariectomized rat osteopenia model administered daily measured after 6 weeks; type: functional, organism-based
[6] = Half life in rat at 2 mg/kg, iv administered as single dose by LC-MS/MS analysis; type: ADME, organism-based; design: dose 2 mg/kg, route intravenous; conditions: in vivo
Outline: (§1)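 Single-dose rat pharmacokinetics. IV dosing at 1-3 mg/kg as a solution in 10% β-cyclodextrin; oral gavage at 10 mg/kg as a uniform suspension in 0.5% methylcellulose. Blood (0.5 mL) collected into heparinized tubes by orbital sinus puncture after dosing. Plasma extracted into acetonitrile with an internal standard and analysed by LC-MS-MS against standards to obtain PK parameters.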

Rattus norvegicus [7] = test: Decrease in plasma cholesterol level in ovariectomized rat osteopenia model at 0.01 to 0.1 mg/kg, po administered daily measured after 6 weeks; type: functional; design: scale not given: the % may be the effect or the level left; conditions: dose mg/kg 0.01-0.1
Rattus norvegicus [8] = species on record: Rattus norvegicus; test: animal or person; type: functional; conditions: Uterus, 72 h, route oral
Estrogen receptor beta = Estrogen receptor beta (Homo sapiens, UniProt Q92731); test: Inhibition of fluormone ES2 binding to estrogen receptor beta after 1 hr by fluorescence polarization assay
[9] = AUC in rat at 2 mg/kg, iv administered as single dose by LC-MS/MS analysis; type: ADME, organism-based; design: dose 2 mg/kg, route intravenous; conditions: plasma; outline: as §1
Estrogen receptor [10] = target: T1, Estrogen receptor (Homo sapiens, UniProt P03372); test: Antagonist activity at estrogen receptor in human Ishikawa cells assessed as 17-beta-estradiol-induced alkaline phosphatase activity after 3 days by chemiluminescence assay; type: functional, cell-based
T1 sequence (P03372 whole entry): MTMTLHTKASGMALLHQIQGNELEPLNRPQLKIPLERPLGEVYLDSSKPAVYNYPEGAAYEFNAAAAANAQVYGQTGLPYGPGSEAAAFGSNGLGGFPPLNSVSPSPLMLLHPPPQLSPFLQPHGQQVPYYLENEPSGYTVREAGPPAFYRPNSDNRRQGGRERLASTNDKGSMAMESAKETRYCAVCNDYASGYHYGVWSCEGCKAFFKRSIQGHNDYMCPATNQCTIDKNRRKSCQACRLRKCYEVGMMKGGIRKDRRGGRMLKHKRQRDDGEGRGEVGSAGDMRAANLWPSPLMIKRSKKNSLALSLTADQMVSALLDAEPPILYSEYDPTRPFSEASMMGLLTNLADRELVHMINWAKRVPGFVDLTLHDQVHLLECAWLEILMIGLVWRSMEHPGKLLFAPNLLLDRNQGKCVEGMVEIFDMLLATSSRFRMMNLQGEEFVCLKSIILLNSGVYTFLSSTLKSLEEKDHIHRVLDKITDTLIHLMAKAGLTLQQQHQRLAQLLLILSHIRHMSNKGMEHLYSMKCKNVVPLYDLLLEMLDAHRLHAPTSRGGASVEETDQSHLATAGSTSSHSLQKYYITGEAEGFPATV

Rattus norvegicus [11] = test: Decrease in plasma cholesterol level in ovariectomized rat osteopenia model at 0.003 to 0.3 mg/kg, po administered daily measured after 2 weeks; type: functional, organism-based
Rattus norvegicus [12] = test: Increase in vaginal fluidity in po dosed ovariectomized rat administered daily measured after 2 weeks […]; type: functional, organism-based
Outline: (§2)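 Ovariectomized adult female rats dosed daily by oral gavage (0.5% Methocel suspension) for 2 or 6 weeks from 24 h after surgery. Vaginal fluid collected with a cotton swab and its absolute weight determined per animal.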

[13] = Oral bioavailability in rat at 10 mg/kg administered as single dose by LC-MS/MS analysis; type: ADME, organism-based; conditions: in vivo; outline: as §1
Estrogen receptor [14] = target: T1, Estrogen receptor; test: Displacement of radiolabeled estrogen from estrogen receptor alpha by scintillation counting
Rattus norvegicus [15] = test: Increase in vaginal fluidity in ovariectomized rat at 0.1 mg/kg, po administered daily measured after 6 weeks by cytology analysis; type: functional, organism-based; design: dose 0.1 mg/kg; outline: as §2
[16] = Cmax in rats after 2 mg/kg intravenous dose; type: ADME, organism-based; design: dose 2 mg/kg, route intravenous; conditions: rat, in vivo; outline: as §1
Rattus norvegicus [17] = test: Decrease in bone resorption in ovariectomized rat assessed as decrease in urine deoxypyridinoline level at 0.003 to 0.3 mg/kg, po administered daily measured after 6 weeks; type: functional, organism-based
Outline: (§3)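 Adult (>6 months) female rats, housed singly on a casein-based diet, ovariectomized under sterile conditions and anesthesia; 6-14 per group. From 24 h after surgery, daily oral gavage of an aqueous suspension in 0.5% Methocel for 2 or 6 weeks. […] Urine deoxypyridinoline measured as bone-resorption marker.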

Rattus norvegicus [18] = test: Effect on bone turnover in ovariectomized rat assessed as prevention of tibial bone density at 0.3 mg/kg, po administered daily measured after 6 weeks by ex vivo peripheral quantitative computerized tomography; type: functional, organism-based; design: dose 0.3 mg/kg
[19] = Tmax in rat at 10 mg/kg, po administered as single dose by LC-MS/MS analysis; type: ADME, organism-based; design: dose 10 mg/kg, route oral; conditions: in vivo; outline: as §1
[20] = Tmax in rat at 2 mg/kg, iv administered as single dose by LC-MS/MS analysis; type: ADME, organism-based; design: dose 2 mg/kg, route intravenous; conditions: in vivo; outline: as §1
[21] = Half life in rat at 10 mg/kg, po administered as single dose by LC-MS/MS analysis; type: ADME, organism-based; design: dose 10 mg/kg, route oral; conditions: in vivo; outline: as §1
Rattus norvegicus [22] = test: Decrease in tail skin temperature rise in morphine-addicted Sprague-Dawley rat hot flush model at 0.01 to 10 mg/kg, po administered daily measured for 60 mins after naloxone-induced morphine withdrawal; type: functional, organism-based
Outline: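 Ovariectomized adult female Sprague-Dawley rats (3 months), 8-25 per group; oral gavage starting 6 days post-ovariectomy, sesame oil vehicle, suspension. Morphine given sc at 75 and 150 mg on treatment days 3 and 5. On the last day, under ketamine (80 mg/kg, im), tail thermistor; baseline about 20 min, then naloxone 2.0 mg/kg sc and tail skin temperature recorded 60 min. Multiple comparisons at each time point.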

[23] = AUC in rat at 10 mg/kg, po administered as single dose by LC-MS/MS analysis; type: ADME, organism-based; design: dose 10 mg/kg, route oral; conditions: plasma; outline: as §1
[24] = Cmax in rats after 10 mg/kg oral dose; type: ADME, organism-based; design: dose 10 mg/kg, route oral; conditions: rat, in vivo; outline: as §1
Rattus norvegicus [25] = test: Estrogenic activity in ovariectomized rat assessed as increase in uterine epithelial thickness at 0.1 mg/kg, po administered daily measured after 6 week by immunohistochemical analysis; type: functional, organism-based; design: dose 0.1 mg/kg
Rattus norvegicus [26] = test: Estrogenic activity in ovariectomized rat assessed as minor increase in uterine epithelial thickness at 0.001 to 0.3 mg/kg, po administered daily measured after 6 week by immunohistochemical analysis; type: functional, organism-based
Rattus norvegicus [27] = test: Uterotropic activity in rat assessed as stimulation of estrone-induced uterine weight at 1 mg/kg, po QD after 3 days; type: functional; conditions: Uterus, 72 h
Rattus norvegicus [28] = test: Increase in vaginal secretion in ovariectomized rat at 1 mg/kg, po administered daily measured after 2 weeks […]; type: functional, organism-based; design: dose 1 mg/kg; outline: as §2
Rattus norvegicus [29] = test: Estrogenic activity in ovariectomized rat assessed as minor increase in uterine epithelial thickness at 1 mg/kg, po administered daily measured after 6 week by immunohistochemical analysis; type: functional, organism-based; design: dose 1 mg/kg
Rattus norvegicus [30] = test: Effect on bone turnover in ovariectomized rat assessed as prevention of tibial bone density at 1 mg/kg, po administered daily measured after 6 weeks by ex vivo peripheral quantitative computerized tomography; type: functional, organism-based; design: dose 1 mg/kg
Rattus norvegicus [31] = test: Decrease in bone resorption in ovariectomized rat assessed as decrease in urine deoxypyridinoline level at 1 mg/kg, po administered daily measured after 6 weeks; type: functional, organism-based; design: dose 1 mg/kg; outline: as §3

Estrogen receptor beta, sequence (Q92731 whole entry): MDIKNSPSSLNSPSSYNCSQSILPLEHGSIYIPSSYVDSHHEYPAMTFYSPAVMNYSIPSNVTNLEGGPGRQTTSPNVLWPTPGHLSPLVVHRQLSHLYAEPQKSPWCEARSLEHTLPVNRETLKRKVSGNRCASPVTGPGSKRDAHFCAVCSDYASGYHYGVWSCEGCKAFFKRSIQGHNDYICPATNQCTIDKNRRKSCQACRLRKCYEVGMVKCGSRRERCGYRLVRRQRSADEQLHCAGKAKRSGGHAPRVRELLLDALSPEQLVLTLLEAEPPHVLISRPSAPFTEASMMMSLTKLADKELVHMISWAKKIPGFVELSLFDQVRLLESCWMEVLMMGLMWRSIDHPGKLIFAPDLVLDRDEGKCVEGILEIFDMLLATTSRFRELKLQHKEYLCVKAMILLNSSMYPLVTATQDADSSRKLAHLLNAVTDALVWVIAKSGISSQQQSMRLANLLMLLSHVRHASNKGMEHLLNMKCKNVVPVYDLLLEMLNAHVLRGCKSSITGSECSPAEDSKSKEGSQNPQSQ

- half-life [6]: 5.82 h
- IC50 (Estrogen receptor beta): Not Active
- AUC [9]: 1390 ng·h/mL
- IC50 (Estrogen receptor [10]): 1740 nM
- bioavailability [13]: 30.8%
- IC50 (Estrogen receptor [14]): 64 nM
- Cmax [16]: 1040 ng/mL
- Tmax [19]: 5 h
- Tmax [20]: 4.8 min
- half-life [21]: 7.2 h
- AUC [23]: 2270 ng·h/mL
- Cmax [24]: 168 ng/mL
SMILES: COc1ccc2c(c1)O[C@H](c1ccc(OCCN3CCCCC3)cc1)C1=C2CCOc2cc(OC)ccc21
- Activity (Rattus norvegicus [1]): Dose-dependent effect
- Activity (Rattus norvegicus [2]): 50%
- Activity (Rattus norvegicus [3]): 50%
- Activity (Rattus norvegicus [4]): inactive
- Activity (Rattus norvegicus [5]): Dose-dependent effect
- Activity (Rattus norvegicus [7]): 60%
- inhibition in vivo at 1 mg/kg (Rattus norvegicus [8]): 121%
- Activity (Rattus norvegicus [11]): Active
- Activity (Rattus norvegicus [12]): Dose-dependent effect
- Activity (Rattus norvegicus [15]): Active
- Activity (Rattus norvegicus [17]): Active
- Activity (Rattus norvegicus [18]): Active
- Activity (Rattus norvegicus [22]): Active
- Activity (Rattus norvegicus [25]): Active
- Activity (Rattus norvegicus [26]): Active

- IC50 (Estrogen receptor beta): 23 nM
SMILES: CN(C)CCOc1ccc([C@@H]2Oc3ccccc3C3=C2c2ccc(O)cc2OCC3)cc1
- inhibition in vivo at 1 mg/kg (Rattus norvegicus [8]): 18%
- stimulation at 1 mg/kg (Rattus norvegicus [27]): 70%

SMILES: O=C(c1ccc(OCCN2CCCCC2)cc1)c1c(-c2ccc(O)cc2)sc2cc(O)ccc12 [RALOXIFENE]
- Activity (Rattus norvegicus [28]): inactive
- Activity (Rattus norvegicus [29]): Active
- inhibition in vivo at 1 mg/kg (Rattus norvegicus [8]): 105%
- Activity (Rattus norvegicus [30]): Active
- Activity (Rattus norvegicus [31]): Active

- IC50 (Estrogen receptor beta): 12 nM
- IC50 (Estrogen receptor [10]): 405 nM
- IC50 (Estrogen receptor [14]): 11 nM
SMILES: CN(C)CCOc1ccc([C@@H]2Oc3cc(O)ccc3C3=C2c2ccc(O)cc2OCC3)cc1
- inhibition in vivo at 1 mg/kg (Rattus norvegicus [8]): 0%
- stimulation at 1 mg/kg (Rattus norvegicus [27]): 100%

- IC50 (Estrogen receptor beta): 28 nM
- IC50 (Estrogen receptor [10]): 133 nM
- IC50 (Estrogen receptor [14]): 9 nM
SMILES: CCN(CC)CCOc1ccc([C@@H]2Oc3ccccc3C3=C2c2ccc(O)cc2OCC3)cc1
- inhibition in vivo at 1 mg/kg (Rattus norvegicus [8]): 30%
- stimulation at 1 mg/kg (Rattus norvegicus [27]): 100%

SMILES: CC/C(=C(\c1ccccc1)c1ccc(OCCN(C)C)cc1)c1ccccc1 [TAMOXIFEN]
- inhibition in vivo at 1 mg/kg (Rattus norvegicus [8]): 0%
- stimulation at 1 mg/kg (Rattus norvegicus [27]): 109%
